Ecoli tolC: growth inhibitors of E. coli tolC mutant, primary screen, strain BW25113 ΔtolC::kan, 384-well; OD615; growth inhibition, % at 10 µM (by protocol); AID 573, 2007; 65,000 tested, 2.2% active;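 active means growth inhibition at or above a cutoff equal to the mean over every tested compound plus 3 SD, cut at about 60% in these data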;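 further: growth measured after 20 h incubation at 37 °C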
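Test system – E. coli BW25113 ΔtolC::kan, tolC deletion mutant strain · Detection – OD at 615 nm · Buffer or medium – LB with kanamycin 50 µg/mL · Times – 20 h compound exposure of bacteria at 37 °C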
PostGolgi ctrl: growth inhibition of yeast control strain, primary screen, counter-screen for post-Golgi transport modulator project; 98,000 tested, 5% active; efflux-deficient yeast background strain, growth absorbance A615, 16 h; inhibition, % at 10 µM
PLAP act: PLAP enzyme activators, biochemical, luminescence, HTS | purified PLAP enzyme, luminescent substrate read-out; active compounds read high | activation fold at 20 µM | 96,000 tested, 1.2% active; in the data active means activation fold above about 2
Target sequence (P05187 whole entry, looked up): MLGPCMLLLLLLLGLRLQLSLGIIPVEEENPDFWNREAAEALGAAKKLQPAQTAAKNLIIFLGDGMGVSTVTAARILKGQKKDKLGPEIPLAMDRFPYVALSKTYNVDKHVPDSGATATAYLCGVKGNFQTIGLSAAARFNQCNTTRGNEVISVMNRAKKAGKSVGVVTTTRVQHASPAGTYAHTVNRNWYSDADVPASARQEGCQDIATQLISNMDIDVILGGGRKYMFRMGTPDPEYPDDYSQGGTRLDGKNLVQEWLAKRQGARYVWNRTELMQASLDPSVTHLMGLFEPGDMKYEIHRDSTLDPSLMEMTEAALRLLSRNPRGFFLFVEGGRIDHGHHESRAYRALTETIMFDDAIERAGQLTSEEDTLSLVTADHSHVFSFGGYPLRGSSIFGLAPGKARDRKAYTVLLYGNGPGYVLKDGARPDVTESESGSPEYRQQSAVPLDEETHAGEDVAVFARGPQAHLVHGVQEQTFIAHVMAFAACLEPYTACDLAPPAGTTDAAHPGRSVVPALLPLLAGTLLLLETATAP
PostGolgi yeast: phenotypic screen on post-Golgi transport, primary screen; AID 739, 2007; post-Golgi transport phenotypic cell assay; 98,000 tested, 0.9% active; inhibition, % at 10 µM;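 further: yeast cells grown in 1536-well plates; yeast grown about 18 h at 30C before absorbance read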
HePTP inhibitor: inhibitors of human HePTP phosphatase, primary screen, biochemical, absorbance, leukemia target; AID 521, 2006; recombinant HePTP phosphatase activity, OD absorbance; Tyrosine-protein phosphatase non-receptor type 7 (Homo sapiens), P35236; 110,000 tested, 0.64% active; inhibition, % at 20 µM; in the data active means inhibition above about 50%
E coli WT exp: growth inhibitors of wild-type E. coli, primary screen, strain BW25113, expanded library, OD600 | AID 710, 2007 | growth inhibition, % at 100 µM | 98,000 tested, 0.15% active | OD600 absorbance;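 active means growth inhibition above about 50% at one test dose, limit read from the data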;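 further: growth measured after 20 h incubation at 37 °C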
Hits are given with their value; 0 = inactive; - = not tested or not shown. The list is not random: actives were taken first. Their share in the collection is about 5.4%. Unless noted, no stated cut-off is given here; in the data, active means inhibition above about 30%; inactive means the rest.

SMILES | Ecoli tolC | PostGolgi ctrl | PLAP act | PostGolgi yeast | HePTP inhibitor | E coli WT exp
CCOc1cc(C)c(Cl)cc1S(=O)(=O)n1cnc2ccccc21 | 0 | 0 | 0 | 0 | 0 | 0
Brc1ccc2ncnc(Nc3ccccc3)c2c1 | - | - | - | - | 0 | -
Cc1cc(-n2c(C)cc(C(=O)CSc3ncnc4ccccc34)c2C)no1 | 0 | 40.4 | 0 | 0 | 0 | 0
Cc1ccc(S(=O)(=O)N2CCN(C(=O)CSC3CCCC3)CC2)c(C)c1 | 0 | 0 | 0 | 0 | 0 | 0
Cc1ccc2nc(Nc3nc(=O)c4ccccc4n3C)nc(C)c2c1 | 0 | - | 0 | - | 0 | -
O=C(O)c1n[nH]c2c1CCCC2 | 0 | 0 | 0 | 0 | 0 | 0
Oc1ccc(CN2CCCc3ccccc32)c2cccnc12 | 0 | 0 | 0 | 0 | 0 | 0
CC(c1ccccc1)c1nnc(NC(=O)Nc2ccc(Cl)cc2)s1 (stereo not drawn) | - | - | - | - | 0 | -
CCOC(=O)C1CCN(CC(=O)Nc2c(C(=O)OC)n(C)c3cccc(C)c23)CC1 | 0 | 0 | 0 | 0 | 0 | 0
CCC(=O)Nc1cccc(C(=O)/C=C/c2cc(Br)ccc2OC)c1 | - | 81 | 0 | 0 | - | 0
CCCCCOc1ccc(CSC(=N)N)cc1[N+](=O)[O-] | - | 0 | 0 | 0 | - | 100
COc1ccc(C2C3=C(CC(C)(C)CC3=O)OC3=C2C(=O)CC(C)(C)C3)cc1Br | - | - | - | - | 0 | -
CCCOc1ccc(C2C(C(=O)OC)=CN(CCOC)C=C2C(=O)OC)cc1 | 0 | 0 | 2.1 | 0 | 0 | 0
COc1ccc(/C=C(\NC(=O)c2ccccc2)C(=O)NCc2ccncc2)cc1 | - | - | - | - | 0 | -
Cc1cccc2sc(NC(=O)C3c4ccccc4Oc4ccccc43)nc12 | - | 58 | 0 | 53 | - | 0
CC1=NN(c2ccccc2)C(=O)/C1=C/c1cc2cc(C)ccc2nc1N1CCCCC1 | - | 48 | 0 | 0 | - | 0
CCN(C(=O)c1coc(=O)c2ccccc12)c1cc(OC)ccc1OC | 0 | 38 | 0 | 0 | 0 | 0
Oc1oc(-c2ccccc2)nc1C=Nc1cccc2ccccc12 | - | 40 | 0 | 0 | - | 0
COc1cccc(Oc2cn[nH]c2-c2ccc(O)cc2O)c1 | 96 | 0 | 2 | 0 | 0 | 0
Cc1c(NC(=O)c2ccc(-c3ccccc3[N+](=O)[O-])o2)cccc1-c1nc2ncccc2o1 | - | - | - | - | 0 | -
CC(=Nc1ccc(O)cc1)c1sc2ccccc2c1O | 100 | 0 | 0 | 0 | 0 | 0
Cc1cc(C)cc(-n2ccnc2SCC(=O)Nc2ccc3c(c2)OCCO3)c1 | 77 | 0 | 0 | 0 | 0 | 0
O=C(N/N=C/c1ccc([N+](=O)[O-])o1)c1cc(-c2cccc(Br)c2)nc2ccccc12 | - | 35.6 | 0 | 102.5 | - | 0
CCn1cc(C(=O)NCc2ccc3c(c2)OCO3)c(=O)c2cc(F)c(N3CCN(C(=O)c4ccco4)CC3)cc21 | - | 0 | 0 | 0 | - | 73
COc1ccc(-n2nnnc2SCC(=O)Nc2ccc3c(c2)OCCO3)cc1OC | 0 | 0 | 0 | 0 | 0 | 0
SMILES | Ecoli tolC | PostGolgi ctrl | PLAP act | PostGolgi yeast | HePTP inhibitor | E coli WT exp
Cc1ccc(C(=O)Nc2ccc(S(=O)(=O)N3CCc4ccccc43)cc2)o1 | 0 | 0 | 0 | 0 | 0 | 0
CCOC(=O)c1sc(N/N=C/c2ccccc2)nc1C | - | - | - | - | 0 | -
CC1=C/C(=N\N=C2\NC(=O)C(CC(=O)Nc3ccc(C(=O)O)cc3)S2)CC(C)(C)C1 (stereo not drawn) | - | - | - | - | 103 | -
CCOC(=O)c1c2n(c3c(NCc4ccccc4)ncnc13)CCCC2 | 0 | 0 | 2.5 | 0 | 0 | 0
Cc1cc(C)cc(OCCCOc2cccc3cccnc23)c1 | - | 62 | 0 | 0 | - | 0
O=C1c2ccccc2C(=O)N1CCCCn1c(=O)oc2ccccc21 | 0 | 44 | 0 | 0 | 0 | 0
CCOC(=O)C1CCN(Cc2ccc(O)c3ncccc23)CC1 | 0 | 0 | 0 | 0 | 0 | 0
COc1cc(NS(=O)(=O)c2ccc(C)cc2)c2ncccc2c1 | 0 | 36 | - | 0 | 0 | 0
Cc1ccc(N(CC(O)CON=C2c3ccccc3-c3ccccc32)S(C)(=O)=O)cc1 (stereo not drawn) | - | 66.9 | 0 | 0 | - | 0
COc1ccc(-c2cc(-c3ccccc3)n[nH]2)c(O)c1 | - | - | - | - | 0 | -
CCOC(=O)c1cnn(-c2ccccc2)c1-n1cccc1C(=O)C(=O)Nc1ccc(F)cc1 | - | 0 | 0 | 0 | - | 0
Cc1ccc2oc(=O)n(Cc3ccccc3OC(C)C)c2c1 | 99 | 0 | 0 | 0 | 0 | 0
c1coc(-c2nnc3sc(Cc4cccs4)nn23)c1 | 0 | 0 | 0 | 0 | 0 | 0
O=C(Nc1ccc(I)cc1Cl)c1ccc(OCc2ccccc2)cc1 | - | - | - | - | 0 | -
COc1ccc(Cl)cc1N(S(=O)(=O)c1ccc(NC(C)=O)cc1)S(=O)(=O)c1ccc(NC(C)=O)cc1 | - | - | - | - | 0 | -
Cc1ccc(N2C(=O)CC(N3CCCC3)C2=O)cc1 (stereo not drawn) | - | - | - | - | 0 | -
O=C(c1ccc(I)cc1)N1CCN(c2ccccn2)CC1 | - | - | - | - | 0 | -
Cc1[nH]nc2c1C(c1ccccn1)N(c1ccc(Br)cc1)C2=O (stereo not drawn) | 0 | 0 | 0 | 0 | 0 | 0
CC(=O)c1c(C)[nH]c(C(=O)OCC(=O)N2CCN(S(=O)(=O)c3ccc(C)cc3C)CC2)c1C | - | 0 | 2 | 0 | - | 0
CCCCCOC(=O)CSc1nnc(-c2ccc(Cl)cc2Cl)o1 | - | - | - | - | 0 | -
Cn1c(NCCO)nc2c(c1=O)C1(CCCCC1)Cc1ccccc1-2 | 0 | 50 | 0 | 0 | 0 | 0
Cc1ccc(S(=O)(=O)N2CCC(C(=O)N3Cc4ccccc4C3)CC2)cc1 | 0 | 37 | 0 | 0 | 0 | 0
Cc1cccc(N2CCN(C(=O)C(C)C)CC2)c1C | - | 85 | 0 | 91 | - | 0
NS(=O)(=O)c1cccnc1Nc1c(Cl)cccc1Cl | - | 32 | 0 | 0 | - | 0
Cc1ccc(C)c(S(=O)(=O)N=Nc2c(O)[nH]c3ccc(Br)cc23)c1 | - | - | - | - | 0 | -
SMILES | Ecoli tolC | PostGolgi ctrl | PLAP act | PostGolgi yeast | HePTP inhibitor | E coli WT exp
CC1CCc2nc(NC(=O)c3cc(C(C)(C)C)nn3C)sc2C1 (stereo not drawn) | 67 | - | - | - | 0 | -
Cc1c(C(=O)Nc2ccc(F)cc2)oc2ccc(S(=O)(=O)N3CC(C)CC(C)C3)cc12 (stereo not drawn) | - | 0 | 0 | 0 | - | 0
O=C(CSc1nc(-c2ccccc2)cs1)N1CCN(C(=O)c2ccco2)CC1 | 0 | 0 | 0 | 0 | 0 | 0
O=C(Nc1sc2c(c1C(=O)O)CCC2)c1cccs1 | 76.1 | 0 | 0 | 0 | 0 | 0
CCOc1ccc(S(=O)(=O)Nc2ccc(F)cc2)c(C)c1C | - | 55 | 0 | 0 | - | 0
CN(c1cccc(NC(=O)CN2C(=O)c3ccccc3S2(=O)=O)c1)S(C)(=O)=O | 0 | 32.7 | 0 | 0 | - | 0
CC(C)CN(C(=O)COC(=O)Cn1cnc2ccccc2c1=O)C1CCS(=O)(=O)C1 (stereo not drawn) | 0 | 0 | 0 | 0 | 0 | 0
